Test results taken from ChEMBL document CHEMBL4038327, “Inhibitory Kappa B Kinase α (IKKα) Inhibitors That Recapitulate Their Selectivity in Cells against Isoform-Related Biomarkers” (J Med Chem, 2017).

Experiments:
[1] = target: T1, Inhibitor of nuclear factor kappa-B kinase subunit alpha (Homo sapiens, UniProt O15111); experiment: Inhibition of recombinant human N-terminal GST-tagged IKKalpha (1 to 745 residues) expressed in baculovirus expression system using biotinylated IkBalpha as substrate after 60 mins by DELFIA
T1 sequence (O15111 whole entry): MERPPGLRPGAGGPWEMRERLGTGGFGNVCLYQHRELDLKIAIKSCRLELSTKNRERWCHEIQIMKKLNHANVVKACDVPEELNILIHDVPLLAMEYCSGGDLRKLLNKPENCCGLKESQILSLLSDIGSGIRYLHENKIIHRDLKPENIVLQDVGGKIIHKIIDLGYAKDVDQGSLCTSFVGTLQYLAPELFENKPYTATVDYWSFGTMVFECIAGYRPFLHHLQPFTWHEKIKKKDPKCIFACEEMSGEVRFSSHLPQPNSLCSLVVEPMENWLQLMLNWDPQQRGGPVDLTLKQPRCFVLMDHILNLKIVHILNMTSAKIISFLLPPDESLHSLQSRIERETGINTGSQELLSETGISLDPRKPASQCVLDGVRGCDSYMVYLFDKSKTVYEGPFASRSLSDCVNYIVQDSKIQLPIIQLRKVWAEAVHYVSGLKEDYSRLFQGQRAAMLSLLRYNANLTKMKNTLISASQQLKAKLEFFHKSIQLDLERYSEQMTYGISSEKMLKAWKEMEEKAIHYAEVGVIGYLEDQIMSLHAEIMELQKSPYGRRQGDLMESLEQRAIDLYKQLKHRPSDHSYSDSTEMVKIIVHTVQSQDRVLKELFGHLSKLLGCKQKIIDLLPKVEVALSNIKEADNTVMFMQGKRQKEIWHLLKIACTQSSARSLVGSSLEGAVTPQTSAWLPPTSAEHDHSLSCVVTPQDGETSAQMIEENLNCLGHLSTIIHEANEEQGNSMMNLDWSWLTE

[2] = target: T2, Inhibitor of nuclear factor kappa-B kinase subunit beta (Homo sapiens, UniProt O14920); experiment: Inhibition of recombinant full length human IKKbeta expressed in baculovirus infected sf9 insect cells using biotinylated IkBalpha as substrate after 60 mins by DELFIA
T2 sequence (O14920 whole entry): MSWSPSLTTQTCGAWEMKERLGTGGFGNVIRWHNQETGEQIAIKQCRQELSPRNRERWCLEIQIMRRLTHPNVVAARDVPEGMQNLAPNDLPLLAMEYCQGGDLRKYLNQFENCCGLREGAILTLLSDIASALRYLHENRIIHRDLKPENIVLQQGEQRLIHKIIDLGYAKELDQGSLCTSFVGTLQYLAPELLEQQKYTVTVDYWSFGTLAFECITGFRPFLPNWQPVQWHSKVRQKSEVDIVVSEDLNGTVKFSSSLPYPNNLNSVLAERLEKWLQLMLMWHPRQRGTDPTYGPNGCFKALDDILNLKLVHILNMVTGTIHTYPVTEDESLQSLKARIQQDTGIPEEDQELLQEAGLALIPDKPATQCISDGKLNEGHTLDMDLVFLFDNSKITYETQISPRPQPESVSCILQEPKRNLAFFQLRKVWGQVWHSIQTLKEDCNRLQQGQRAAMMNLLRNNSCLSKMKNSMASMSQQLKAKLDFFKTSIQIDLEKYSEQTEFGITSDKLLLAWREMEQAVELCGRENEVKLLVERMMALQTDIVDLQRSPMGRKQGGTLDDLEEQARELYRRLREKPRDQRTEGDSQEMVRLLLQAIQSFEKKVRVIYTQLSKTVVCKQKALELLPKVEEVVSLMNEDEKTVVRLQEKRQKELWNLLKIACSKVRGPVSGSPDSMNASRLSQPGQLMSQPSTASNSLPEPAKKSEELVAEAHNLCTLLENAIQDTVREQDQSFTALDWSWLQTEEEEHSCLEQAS
Procedure, shortened: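 Recombinant IKKβ (37 nM) was incubated with biotinylated IκB-α (Ser32) peptide (0.375 μM) and 40 μM ATP in Tris-HCl pH 7.5 with MgCl2, EDTA, DTT and BSA for 60 min at 30 °C. The reaction was quenched with EDTA and captured on streptavidin. Detection used anti-phospho-IκBα (Ser32/36) mAb plus Eu-anti-mouse IgG, read by time-resolved fluorescence (340/615 nm). Apparent Ki was obtained via Cheng–Prusoff, n=3.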

Ki [1] [µM]	Ki [2] [µM]	Structure (SMILES)
> 30	20	N#Cc1c[nH]c2nc(N)nc(N3CCOCC3)c12
5.3	> 30	N#Cc1c[nH]c2nc(N)nc(NCc3ccccc3)c12
2	> 30	N#Cc1c[nH]c2nc(N)nc(N[C@H]3CC[C@H](O)CC3)c12
> 30	> 30	CN(c1nc(N)nc2[nH]cc(C#N)c12)C1CCCCC1
7.7	> 30	N#Cc1c[nH]c2nc(N)nc(-c3cccc(F)c3)c12
> 30	> 30	N#Cc1c[nH]c2nc(N)nc(N3CC[C@@H](O)C3)c12
13	> 30	N#Cc1c[nH]c2nc(N)nc(Nc3ccccc3)c12
0.8	3.6	N#Cc1c[nH]c2nc(N)nc(N[C@@H]3C[C@H](O)[C@@H](O)[C@H]3O)c12
1.8	> 30	N#Cc1c[nH]c2nc(N)nc(NC3CCCCC3)c12
16	> 30	N#Cc1c[nH]c2nc(N)nc(NCC3CC3)c12
1.7	> 30	N#Cc1c[nH]c2nc(N)nc(-c3ccccc3)c12
> 30	> 30	N#Cc1c[nH]c2nc(N)nc(N)c12
> 30	> 30	N#Cc1c[nH]c2nc(N)nc(NCCN3CCOCC3)c12
6	> 30	N#Cc1c[nH]c2nc(N)nc(N3CC[C@H](O)C3)c12
> 30	> 30	N#Cc1c[nH]c2nc(N)nc(Nc3ccc(C(=O)O)cc3)c12
10	> 30	N#Cc1c[nH]c2nc(N)nc(Nc3ccc(S(N)(=O)=O)cc3)c12
5.3	> 30	N#Cc1c[nH]c2nc(N)nc(N3CCCCC3)c12
1.6	> 30	N#Cc1c[nH]c2nc(N)nc(NCCO)c12
13	> 30	CNc1nc(N)nc2[nH]cc(C#N)c12
4	> 30	N#Cc1c[nH]c2nc(N)nc(Cl)c12

Continued, compound first:

Structure (SMILES)	Ki [1] [µM]	Ki [2] [µM]
N#Cc1c[nH]c2nc(N)nc(N3CCN(c4ccccc4)CC3)c12	> 30	> 30
N#Cc1c[nH]c2nc(N)nc(N3CCC[C@@H]3CO)c12	2.5	> 30
NC(=O)c1c[nH]c2nc(N)nc(N[C@H]3CC[C@H](O)CC3)c12	> 30	> 30
Nc1nc(N[C@H]2CC[C@H](O)CC2)c2cc[nH]c2n1	> 30	> 30
N#Cc1c[nH]c2nc(N)nc(-c3ccccc3CO)c12	> 30	> 30
Nc1nc(N2CCCCC2)c2cc[nH]c2n1	> 30	> 30
N#Cc1c[nH]c2nc(N)nc(-c3cccc(CO)c3)c12	9.8	4
N#Cc1c[nH]c2nc(N)nc(N3CCN(CCO)CC3)c12	> 30	> 30
CNS(=O)(=O)c1ccc(-c2nc(N)nc3[nH]cc(C#N)c23)cc1	1.7	0.4
N#Cc1c[nH]c2ncnc(-c3ccc(S(N)(=O)=O)cc3)c12	2.1	> 30
Nc1nc(Cl)c2cc[nH]c2n1	> 30	> 30
Nc1nc(NC2CCCCC2)c2cc[nH]c2n1	> 30	> 30
CS(=O)(=O)c1ccc(-c2nc(N)nc3[nH]cc(C#N)c23)cc1	2.4	0.3
N#Cc1c[nH]c2nc(N)nc(-c3ccc(O)cc3)c12	1.6	20
NS(=O)(=O)c1ccc(-c2ncnc3[nH]ccc23)cc1	1.5	2.5
N#Cc1c[nH]c2nc(N)nc(-c3cccc(C(N)=O)c3)c12	> 30	> 30
N#Cc1c[nH]c2nc(N)nc(-c3ccccc3O)c12	15	> 30

Structure (SMILES)	Ki [1] [µM]	Ki [2] [µM]
N#Cc1c[nH]c2nc(N)nc(N3CCC[C@H]3CO)c12	3.1	> 30
CS(=O)(=O)Nc1ccc(-c2nc(N)nc3[nH]cc(C#N)c23)cc1	1.4	0.1
Cc1ccc(NS(=O)(=O)c2ccc(-c3nc(N)nc4[nH]cc(C#N)c34)cc2)cc1	16	1.4
Nc1nc(-c2ccc(S(N)(=O)=O)cc2)c2cc[nH]c2n1	2.9	0.61
N#Cc1c[nH]c2nc(N)nc(-c3ccccc3F)c12	2	> 30
N#Cc1c[nH]c2nc(N)nc(N3CCC(S(N)(=O)=O)CC3)c12	5.3	5.9
N#Cc1c[nH]c2nc(N)nc(-c3ccc(F)cc3)c12	10	> 30
N#Cc1c[nH]c2nc(N)nc(-c3cccc(S(N)(=O)=O)c3)c12	5.3	5.9
Nc1nc(NC2CCCCC2)c2c(C(F)(F)F)c[nH]c2n1	> 30	> 30
CN1CCN(c2nc(N)nc3[nH]cc(C#N)c23)CC1	> 30	> 30
N#Cc1c[nH]c2nc(N)nc(-c3ccccc3S(N)(=O)=O)c12	> 30	> 30
N#Cc1c[nH]c2nc(N)nc(-c3ccc(C(N)=O)cc3)c12	16	> 30
N#Cc1c[nH]c2nc(N)nc(-c3ccccc3C(N)=O)c12	> 30	> 30
N#Cc1c[nH]c2nc(N)nc(N3CCN(CCCO)CC3)c12	12.1	> 30
N#Cc1c[nH]c2nc(N)nc(N(CCO)C3CCCCC3)c12	> 30	> 30
N#Cc1c[nH]c2nc(N)nc(-c3cccc(O)c3)c12	2.4	3.8
